Source: PMC3755449 (Nature communications, 2013)
Counter-ions that a name gives are not always drawn.

Columns and labels:
[1] = system: schizont-infected RBCs (FVO clone); experiment: Schizont rupture assay; format: cell-based, Plasmodium falciparum; settings: 30 μM
[2] = system: P. falciparum clone FVO merozoites invading RBCs; experiment: Invasion assay using purified invasive merozoites; format: cell-based, Plasmodium falciparum; settings: 25 and 50 μM
Summary of the method: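 Merozoites come from an FVO line selected for prolonged free-merozoite survival. Synchronized schizonts are gradient-purified, ruptured 3 hr at 37°C, and merozoites are filtered twice through 1.2 μm. About 5×10⁷ merozoites are gassed with 2.5×10⁷ pre-warmed RBCs and a range of compound concentrations for 3–4 hr at 37°C. Free merozoites are removed at 50 g for 7 min. Rings are counted by SYBR green/MitoTracker flow cytometry; IC50 by nonlinear regression.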

[3] = system: AMA1 secretion onto merozoite surface; experiment: IFA of AMA1 secretion from micronemes; format: cell-based, Plasmodium falciparum; settings: non-permeabilizing IFA, 60 μM
Summary of the method: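 Schizonts rupture with or without test compound (60 μM) present beforehand. Released merozoites are probed with polyclonal anti-AMA1 antibodies by immunofluorescence under non-permeabilizing conditions to assess surface AMA1.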

[4] = target: Recombinant, his-tagged AMA1 (apical membrane antigen 1), 3D7 allele (Plasmodium falciparum (3D7 allele)) (UniProt Q7KQK5); experiment: AlphaScreen or HTRF

Row | Molecule | merozoite release from schizont-infected RBCs [1] | inhibition of merozoite invasion [2] | AMA1 secretion from micronemes [3] | IC50 [4] [nM]
1 | CN(C)CCCN1c2ccccc2C(C)(C)c2ccccc21 [NCGC00014044, Dimetacrine] | not affected | inhibited merozoite invasion | – | –
2 | Clc1cccc(C(c2ccc3[nH]cnc3c2)n2ccnc2)c1 (stereo not drawn) [NCGC00181034, Liarozole hydrochloride] | not affected | inhibited merozoite invasion | not affected | –
3 | DITQQAKDIGAGPVASCFTTRMSPPQQICLNSVVNTALSTSTQSAMK [Untagged RON2L peptide] | – | – | – | 100
